RanGTP-Imp inh: disruptors of Ran-importin-beta complex formation – biochemical, FRET, CFP-Ran, YFP-importin-beta, homogeneous, primary screen | cell-free CFP-Ran/YFP-importin-beta FRET ratio | inhibition, % (test concentration not listed) | actives 1.1% (n = 300,000) | AID 2216;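 active = more than half of the replicate wells show a fall in the fluorescence ratio signal beyond about 16%, limit read from the data, passing the limit was not always enough; inconclusive = exactly half of the replicate wells pass the set limit; inactive = fewer than half of replicates pass the limit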
Runt-CBFb FRET: inhibitors of human RUNX1 Runt domain binding to CBFb. AID 1496. actives 0.46% (n = 220,000). inhibition, % at 20 µM. Cerulean-Runt/Venus-CBFb FRET ratio 530/480, 1 h;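 active = inhibition over about 50% at 20 µM in the single-dose screen, limit read from the data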
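Doses: 20 µM compound in 1% DMSO | Material: Cerulean-labeled Runt domain protein | Amount: Each fluorescent fusion protein 100 nM | Schedule: Two 1 h room-temperature incubations shielded from light | Measured by: FRET fluorescence | Evaluation: Loss of energy transfer signal | Controls: Unlabeled CBFb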
Runt-SMMHC FRET: blocks binding of human RUNX1 Runt domain to CBFb-SMMHC; actives 0.74% (n = 220,000); inhibition, % at 20 µM; Q01196+Q13951; AID 1434; Cerulean-Runt/Venus-CBFb-SMMHC FRET ratio 530/480, 1 h;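 active = mean inhibition across duplicate retests at 20 µM reaching about 50%, limit read from the data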;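 also: inhibitors lower the FRET ratio by blocking Runt binding to CBFb-SMMHC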
Hck-Nef inh: inhibitors of human Hck kinase activated by Nef. P08631. actives 0.68% (n = 220,000). Recombinant Hck-YEEI plus Nef, Z-Lyte FRET kinase assay. inhibition, % at 20 µM;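 active = Hck-Nef kinase inhibition above about 50%, limit read from the data; inactive = inhibition below that limit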
Target sequence (P08631 whole entry, looked up): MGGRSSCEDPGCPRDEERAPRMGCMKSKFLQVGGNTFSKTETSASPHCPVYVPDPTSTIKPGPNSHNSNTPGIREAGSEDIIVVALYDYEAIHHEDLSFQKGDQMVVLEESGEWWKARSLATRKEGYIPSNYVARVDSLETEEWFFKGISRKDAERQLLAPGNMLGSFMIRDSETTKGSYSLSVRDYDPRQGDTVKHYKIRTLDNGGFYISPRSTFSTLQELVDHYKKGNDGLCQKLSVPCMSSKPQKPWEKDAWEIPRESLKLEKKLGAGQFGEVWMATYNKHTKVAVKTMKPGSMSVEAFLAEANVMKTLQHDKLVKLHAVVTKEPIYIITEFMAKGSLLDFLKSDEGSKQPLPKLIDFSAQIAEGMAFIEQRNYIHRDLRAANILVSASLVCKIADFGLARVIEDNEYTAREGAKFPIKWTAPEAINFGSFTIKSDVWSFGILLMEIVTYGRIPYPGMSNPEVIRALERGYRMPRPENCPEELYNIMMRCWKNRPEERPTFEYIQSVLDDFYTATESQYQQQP
Hck Nef conf: confirmation of Hck-Nef kinase inhibitors; shares compounds with Hck-Nef inh; Recombinant Hck-YEEI:Nef, Z-Lyte FRET kinase assay; calls only at 10 µM; actives 28% (n = 1,300); AID 463188;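 active = average inhibition of at least 50%, with Z-scores no higher than 3 in both the phospho-tyrosine peptide and fluorescence counterscreens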
Hits are given with their value; 0 = inactive; ? = inconclusive; - = no result given; + = active, no number. Only some compounds are listed: those with a hit (about 1.9% of all), similar ones and a draw of the others.

SMILES | RanGTP-Imp inh | Runt-CBFb FRET | Runt-SMMHC FRET | Hck-Nef inh | Hck Nef conf
O=c1[nH]ncc(N/N=C\c2ccncc2)c1Cl | 0 | 0 | 0 | 0 | -
O=C(CNC(=O)COc1ccccc1)NCc1ccccc1F | 0 | 0 | 0 | 0 | -
CCc1c(C)sc(NC(=O)c2ccoc2C)c1C(N)=O | 0 | - | - | - | -
COc1ccc(C2CC(c3ccccc3)=NN2c2ccc(S(N)(=O)=O)cc2)cc1OC (stereo unspecified) | 0 | 0 | 0 | 74 | 0
COc1ccccc1C(=O)NNC(=O)C(=O)NCc1ccccc1 | 0 | 0 | 0 | 0 | -
CCOC(=O)c1c(NC(=O)c2ccccc2Cl)sc2c1CCc1ccccc1-2 | 0 | 0 | 0 | 0 | -
Cc1ccc(NC(=O)CSc2nccn2C)cc1F | 0 | - | - | - | -
Cn1cc(/C=C(\C#N)C(=O)Nc2cccc([N+](=O)[O-])c2)c2ccccc21 | 0 | - | 0 | 62 | 0
NN1C(=O)/C(=C\c2ccco2)SC1=S | 0 | 0 | 0 | 78 | 0
O=S(=O)([N-]c1nc2ccccc2nc1-n1cc[n+](Cc2ccccc2)c1)c1ccccc1 | ? | 0 | 0 | 0 | -
Cc1cccc(S(=O)(=O)c2c(N)n(Cc3ccco3)c3nc4ccccc4nc23)c1 | 18 | 0 | - | 0 | -
Cc1ccc(C)c(S(=O)(=O)c2c(N)n(/N=C/c3ccco3)c3nc4ccccc4nc23)c1 | 0 | 0 | 67.0 | 0 | -
N=c1c2c(-c3ccccc3)c(-c3ccccc3)oc2ncn1CCN1CCOCC1 | 0 | 0 | 0 | 78 | +
Nc1nn2cc(-c3ccc(Br)cc3)nc2c2ccccc12 | 0 | 0 | 0 | 64 | 0
CCCOc1c(Br)cc(C2C3=C(CCCC3=O)N(C)C3=C2C(=O)CCC3)cc1OC | 107 | 0 | 79 | 54 | -
CCN(CC)CCCNC(=S)N(Cc1ccco1)Cc1cc2cc3c(cc2[nH]c1=O)OCCO3 | 0 | 0 | 0 | 0 | -
CCN(CC)c1ccc(/C=N/n2nnnc2N)c(O)c1 | 0 | 0 | 0 | 57.4 | 0
CCOC(=O)/C(C#N)=C1/C(=O)N(Cc2ccccc2)c2ccccc21 | - | 0 | 0 | 0 | -
Cc1noc(/C=C/c2ccco2)c1S(=O)(=O)N1CCC(C(=O)N2CCc3ccccc3C2)CC1 | 0 | 0 | 0 | 50.6 | 0
Cc1ccc(O)c(NC(=S)NC(=O)/C=C/c2ccco2)c1 | ? | 0 | 0 | 75 | +
CC(C(N)=O)N1C(=O)NC2(CCCc3ccccc32)C1=O (stereo unspecified) | 0 | - | - | - | -
O=c1[nH]c2ccccc2n1Cc1ccccc1 | 0 | 0 | 0 | 0 | -
COC(=O)c1sc(N)c(C(=O)OC)c1COC(=O)C12CC3CC(CC(O)(C3)C1)C2 | 0 | - | - | - | -
O=C(c1ccc(CNS(=O)(=O)c2ccc(Br)cc2)cc1)N1CCCCC1 | 0 | - | - | - | -
O=C(NN1C(=O)/C(=C/c2cc([N+](=O)[O-])ccc2O)SC1=S)c1ccccc1O | 0 | - | - | - | -
SMILES | RanGTP-Imp inh | Runt-CBFb FRET | Runt-SMMHC FRET | Hck-Nef inh | Hck Nef conf
Cc1onc(-c2ccccc2)c1C(=O)OCc1nnc(-c2ccccc2)o1 | 0 | - | - | - | -
COc1ccc(-c2nnn(CC(=O)N(CC3CCCO3)C(C(=O)NC(C)(C)C)c3ccco3)n2)cc1OC (stereo unspecified) | ? | 0 | 0 | 0 | -
O=c1[nH][nH]c2c(N=Cc3ccccc3O)ccc(F)c12 | - | 0 | 0 | 59.7 | 0
COc1ccc(OC)c(NC(=O)Cn2cc(C#N)c3cc(Br)ccc32)c1 | 0 | 0 | 0 | 69 | 0
Cn1c(CSCc2ccc(F)cc2)nnc1SCC(=O)Nc1cccc(C(=O)O)c1 | ? | 0 | 0 | 0 | -
CCCCCCCCCCCCCCCCn1cc[n+](CC(C)=O)c1 | - | 0 | 0 | 62.8 | 0
Cc1c(O)ccc2c(CN3CCN(Cc4ccccc4)CC3)cc(=O)oc12 | 54.0 | - | - | - | -
O=C(CN1CCN(Cc2ccccc2)CC1)NC(=O)NC1CCCCC1 | 0 | 0 | 0 | 0 | -
Cc1ccc(S(=O)(=O)c2cc3c(=O)n4ccccc4nc3n(CC3CCCO3)c2=N)cc1 (stereo unspecified) | - | - | - | 0 | -
Cc1ccc(CN2CCN(Cc3cnc(N4CCOCC4)s3)CC2CCO)o1 (stereo unspecified) | ? | 0 | 0 | 60.7 | 0
Cc1cc(SCC(=O)OCC(=O)c2c(N)n(C)c(=O)n(C)c2=O)c(C)cc1Br | 0 | 0 | 0 | 55.0 | 0
Cc1cc(C)cc(NC(=O)COC(=O)CN=C2NS(=O)(=O)c3ccccc32)c1 | 0 | 0 | 0 | 0 | -
COc1ccccc1C(=O)Oc1ccc2c(c1)O/C(=C\c1ccncc1)C2=O | 0 | 0 | 0 | 76 | +
Cc1cc(C)c(S(=O)(=O)NC(C)C)c(C)c1-n1cnnn1 | 0 | 0 | 0 | 0 | -
CC(C)CN(C(=O)COC(=O)CCC(=O)c1ccc(Cl)cc1)c1c(N)n(Cc2ccccc2)c(=O)[nH]c1=O | 0 | - | - | - | -
O=C(COC(=O)c1nc(Cl)ccc1Cl)NC(=O)c1ccccc1 | 0 | - | - | - | -
O=c1c2ccccc2sn1-c1cc(S(=O)(=O)N2CCOCC2)ccc1N1CCOCC1 | 0 | 0 | 0 | 92.7 | +
Cc1ccc(CC2CC(=O)N(c3cc(Cl)ccn3)C2=O)cc1 (stereo unspecified) | 0 | 0 | 0 | 0 | -
Cc1cc(Cl)ccc1OCC(=O)n1cc(C(=O)c2cc(Cl)ccc2O)cn1 | 0 | 0 | 0 | 0 | -
CCc1c(C)c(C#N)c2nc3ccccc3n2c1-n1nc(C)cc1C | 0 | 0 | 0 | 0 | -
Cn1nc(Oc2ncc(C(F)(F)F)cc2Cl)cc1C(F)(F)F | ? | 0 | 0 | 54.3 | 0
O=[N+]([O-])c1ccc(-c2nn(-c3ccccc3)cc2/C=N/n2c(-c3ccncc3)n[nH]c2=S)cc1 | 0 | 0 | 0 | 53.6 | 0
CCSc1nnc(NC(=O)c2ccco2)s1 | 0 | 0 | 0 | 101.5 | 0
Cc1nnc(SCc2ccc(CSc3nnc(C)c(=O)[nH]3)cc2)[nH]c1=O | 0 | 0 | 0 | 0 | -
O=C(O)C(Cc1ccccc1)N1C(=O)/C(=C/C=C/c2ccco2)SC1=S (stereo unspecified) | 0 | 0 | 0 | 91.8 | +
SMILES | RanGTP-Imp inh | Runt-CBFb FRET | Runt-SMMHC FRET | Hck-Nef inh | Hck Nef conf
CCN(CC)c1ccc(-c2nnc(SCC(=O)Nc3ccccc3C#N)n2-c2ccccc2)cc1 | 0 | 0 | 0 | 66 | +
CCCCCCn1ccc(=N)cc1 | 0 | 0 | 0 | 0 | -
COc1ccc(CNC(=O)CCCNS(=O)(=O)c2cccc3nonc23)cc1 | 63 | 0 | 0 | 0 | -
NC(=O)C1CCN(C(=O)Cc2ccsc2)CC1 | 0 | - | - | - | -
COc1ccccc1/C=C/C=c1\sc2nc(=O)c(Cc3ccccc3)nn2c1=O | 0 | 0 | 0 | 80.7 | +
Cc1ccc(/C=N/Nc2ccc(C(=O)O)cc2)o1 | 0 | 0 | 0 | 0 | -
O=c1[nH]c(Nc2ccccc2)cc2ccccc12 | 42.9 | 0 | 0 | 0 | -
CN(CCc1cnn(C)c1)C(=O)C1CCC(=O)N(CC2CCCCC2)C1 (stereo unspecified) | 0 | - | - | - | -

Screens from PubChem BioAssay.
